The values that follow come from ChEMBL document CHEMBL1154004, “Relationships between the structures of flavanone derivatives and their effects in enhancing early growth response-1 gene expression” (2009).

One assay deals with HEK293. The assay is described as follows: Increase in EGR1 mRNA expression in human HEK293 cells at 20 ug/mL after 6 to 12 hrs by dual-glo luciferase assay relative to control. In kind it is functional. A digest of the protocol:
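Egr-1 promoter reporter assay after transient transfection. Activity is the level with compound divided by the compound-free control level, with the control set at 1.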

For another assay, the system named is HeLa. The assay is described as follows: Increase in EGR1 mRNA expression in human HeLa cells after 1 hr by Western blotting. In kind it is functional, cell-based. The settings on record: in the assay text read “EGR1 protein expression” for “EGR1 mRNA expression”. A digest of the protocol: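 Human cervix carcinoma HeLa cells were left untreated or exposed to compound at 10, 20 or 40 for 1 h. Egr-1 protein level was then examined by Western blot.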
A general note: Immunoblotting shows a protein as a band on a membrane.

Activity calls are given as the source filed them. No cut-off for these calls is given here.

As to `O=C1c2c(O)cc(O)cc2OC(c2ccc(O)c(O)c2)C1O` (centres undefined) [TAXIFOLIN], the “fold change (FC)” value with HEK293 came to 1.3.

As to `COc1ccc2c(c1)C(=O)CC(c1ccc(OC)c(OC)c1)O2` (centres undefined), the “fold change (FC)” value in the assay on HEK293 came to 0.7.

With `COc1cc(C2CC(=O)c3ccccc3O2)ccc1O` (centres undefined), the “fold change (FC)” value in the assay on HEK293 was 5.1.

For `COc1cccc(C2CC(=O)c3cc(OC)ccc3O2)c1` (centres undefined), the “fold change (FC)” value with HEK293 came out at 2.5.

With `O=C1C[C@@H](c2ccccc2)Oc2cc(O)cc(O)c21` [PINOCEMBRIN], the “fold change (FC)” value in the assay with HEK293 is 0.4.

For `COc1ccc2c(c1)C(=O)CC(c1ccccc1)O2` (centres undefined), the “fold change (FC)” value with HEK293 is 1.6.

For `COc1ccc2c(c1)OC(c1ccccc1)CC2=O` (centres undefined), in the assay with HEK293, the “fold change (FC)” value is given as 1.1.

As to `O=C1CC(c2ccccc2O)Oc2ccccc21` (centres undefined) [2'-HYDROXY-FLAVANONE], the outcome in the assay with HeLa was Active. Besides, in the assay with HEK293, the “fold change (FC)” value stood at 4.2.

For `O=C1CC(c2ccccc2)Oc2c(Cl)cccc21` (centres undefined), in the assay on HEK293, the “fold change (FC)” value is on record as 1.7.

Turning to `O=C1c2ccc(O)cc2OC(c2ccc(O)c(O)c2)C1O` (centres undefined), the “fold change (FC)” value in the assay on HEK293 was found to be 1.3.

With `O=C1CC(c2ccccc2O)Oc2ccc(O)cc21` (centres undefined), the “fold change (FC)” value in the assay with HEK293 was 1.2.

Turning to `COc1ccc(C2CC(=O)c3ccccc3O2)cc1` (centres undefined), in the assay with HEK293, the “fold change (FC)” value was determined as 1.2.

As for `Cc1ccc(C2CC(=O)c3cc(Cl)ccc3O2)cc1` (centres undefined), the “fold change (FC)” value with HEK293 came to 0.8.

Take `COc1ccc2c(c1)OC(c1cc(OC)c(OC)c(OC)c1)CC2=O` (centres undefined): the “fold change (FC)” value in the assay with HEK293 was 1.

Consider `COc1ccc(C2CC(=O)c3ccccc3O2)cc1OC` (centres undefined), for which the “fold change (FC)” value in the assay with HEK293 is 4.3.

Regarding `O=C1CC(c2ccc(O)cc2)Oc2ccccc21` (centres undefined) [4'-HYDROXY-FLAVANONE], the “fold change (FC)” value with HEK293 worked out at 1.4.

Consider `O=C1CC(c2ccccc2)Oc2ccc(O)cc21` (centres undefined), for which, in the assay on HEK293, the “fold change (FC)” value was determined as 1.3.

As for `COc1cc(C2CC(=O)c3c(O)cc(O)cc3O2)cc(OC)c1OC` (centres undefined), the “fold change (FC)” value in the assay with HEK293 turned out to be 1.2.

On to `O=C1CC(c2ccccc2)Oc2ccccc21` (centres undefined) [FLAVANONE], for which, in the assay with HEK293, the “fold change (FC)” value turned out to be 2.3.

With `COc1cc(O)cc2c1C(=O)CC(c1ccccc1)O2` (centres undefined), in the assay on HEK293, the “fold change (FC)” value came out at 1.

As to `O=C1CC(c2ccccc2)Oc2cc(O)ccc21` (centres undefined) [7-HYDROXYFLAVANONE], the “fold change (FC)” value in the assay on HEK293 came to 2.1.

Take `O=C1CC(c2ccc(F)cc2)Oc2c(Cl)cccc21` (centres undefined): in the assay with HEK293, the “fold change (FC)” value was 2.4.

For the compound `O=C1CC(c2cccc(O)c2)Oc2ccccc21` (centres undefined) [3'-HYDROXYFLAVANONE], the result in the assay with HeLa was Active. Moreover, the “fold change (FC)” value in the assay with HEK293 worked out at 6.7.

With `COc1cccc2c1C(=O)CC(c1ccccc1)O2` (centres undefined), in the assay with HEK293, the “fold change (FC)” value is 3.6.

`COc1ccc(C2CC(=O)c3cc(OC)ccc3O2)c(OC)c1` (centres undefined): the “fold change (FC)” value in the assay with HEK293 is 1.5.

In the case of `O=C1C[C@@H](c2ccc(O)c(O)c2)Oc2cc(O)cc(O)c21` [ERIODICTYOL], the “fold change (FC)” value in the assay on HEK293 is recorded as 2.1.

On to `COc1ccc([C@@H]2CC(=O)c3c(O)cc(O)cc3O2)cc1O` [HESPERETIN], for which the “fold change (FC)” value in the assay on HEK293 came to 2.4.

As for `O=C1C[C@@H](c2ccc(O)cc2)Oc2cc(O)cc(O)c21` [NARINGENIN], in the assay with HEK293, the “fold change (FC)” value came out at 1.2.

Take `COc1cc(O)c2c(c1)OC(c1ccc(O)cc1)CC2=O` (centres undefined): the “fold change (FC)” value in the assay with HEK293 amounted to 0.4.

Consider `COc1ccc(C2CC(=O)c3c(OC)cc(OC)cc3O2)cc1` (centres undefined), for which the “fold change (FC)” value in the assay on HEK293 worked out at 0.7.

For the compound `Cc1ccc(C2CC(=O)c3cccc(Cl)c3O2)cc1` (centres undefined), the “fold change (FC)” value in the assay on HEK293 is 1.3.

Consider `COc1ccc(C2CC(=O)c3cc(Cl)ccc3O2)cc1OC` (centres undefined), for which the “fold change (FC)” value in the assay with HEK293 worked out at 0.7.

On to `COc1cc(OC)c2c(c1)OC(c1ccccc1)CC2=O` (centres undefined) [DIMETHYLPINOCEMBRIN], for which the “fold change (FC)” value in the assay with HEK293 amounted to 1.9.

For the compound `COc1cc(O)c2c(c1)O[C@H](c1ccccc1)CC2=O` [PINOSTROBIN], the “fold change (FC)” value with HEK293 is on record as 1.6.

Take `COc1ccc2c(c1)C(=O)CC(c1cccc(OC)c1OC)O2` (centres undefined): the “fold change (FC)” value in the assay with HEK293 is recorded as 3.9.

`O=C1c2ccc(O)cc2O[C@@H](c2cc(O)c(O)c(O)c2)[C@@H]1O` [DIHYDROROBINETIN]: the “fold change (FC)” value in the assay with HEK293 came out at 0.7.

As for `COc1cc([C@@H]2CC(=O)c3c(O)cc(O)cc3O2)ccc1O` [HOMOERIODICTYOL], the “fold change (FC)” value with HEK293 is reported as 1.2.
